Measurements from different studies.
Compare with care: the assays were run in different laboratories.
ALOX12: Polyunsaturated fatty acid lipoxygenase ALOX12 (ALOX12, Homo sapiens, UniProt P18054)

Cn1cc(-c2cc(F)cc(N3CCn4c(cc5c4CCCC5)C3=O)c2CO)cc(Nc2ccc(N3CCN(C4COC4)CC3)cn2)c1=O
inhibition (Phosphatidylinositol 3-kinase catalytic subunit type 3 (PIK3C3, Homo sapiens, UniProt Q8NEB9); enzyme activity, inhibitor; 0.1 µM): -1%

CCN(CC)CCCC[C@H](NC(=O)[C@H](CC(C)C)NC(=O)[C@H](C)NC(=O)[C@H](Cc1ccccc1)NC(=O)c1ccc(C(C)(C)C)cc1)C(=O)N[C@@H](CO)C(=O)OC
remaining binding (Nociceptin receptor (OPRL1, Homo sapiens, UniProt P41146); ligand displacement, radioligand; 10 µM): 76.8%

CC[C@H](C)[C@@H](C(=O)O[C@@H](CC(C)C)C(=O)N[C@@H](CC(C)C)C(=O)N[C@@H](C)/C=C/C(=O)N1C(=O)C=C(OC)[C@@H]1C)N(C)C
kinact/KI (Falcipain-3 (FP3, Plasmodium falciparum 3D7, UniProt Q8IIL0); enzyme activity, inhibitor, fluorescence; pH 6): 7030 M⁻¹ s⁻¹

COc1ncccc1-c1cnn2ccc(N3CCN(C(=O)OC(C)C)CC3)nc12
remaining binding (Serine/threonine-protein kinase TAO2 (TAOK2, Homo sapiens, UniProt Q9UL54); binding, competition with immobilised ligand; 1 µM): 64%

CCCCCc1cc(O)c2c(c1)OC(C)(CCC=C(C)C)C=C2 (stereo not drawn)
remaining activity (ALOX12; enzyme activity in cells, inhibitor; PMNL; 10 µM): 122%

Nc1ncc(-c2nc(N3CCOCC3)nc(N3CCOCC3)n2)c(C(F)F)n1
remaining activity (cGMP-inhibited 3',5'-cyclic phosphodiesterase 3A (PDE3A, Homo sapiens, UniProt Q14432); enzyme activity, inhibitor; 10 µM): 39.1%

Cn1cc(-c2cccc(N3CCc4c(sc5c4CC(C)(C)C5)C3=O)c2CO)cc(Nc2ccncn2)c1=O
inhibition (Serine/threonine-protein kinase PAK 3 (PAK3, Homo sapiens, UniProt O75914); enzyme activity, inhibitor; 1 µM): -3%

C#Cc1n[nH]c2c(-c3cn(C(C)c4ccccn4)c(=O)[nH]c3=O)cc(F)cc12 (stereo not drawn)
inhibition (Phosphatidylinositol 4-phosphate 3-kinase C2 domain-containing subunit alpha (PIK3C2A, Homo sapiens, UniProt O00443); enzyme activity, inhibitor; 1 µM): 8.9%

COc1cc(Nc2ncc(F)c(Nc3ccc4c(n3)NC(=O)C(C)(C)O4)n2)cc(OC)c1OC
inhibition (Serine/threonine-protein kinase PLK4 (PLK4, Homo sapiens, UniProt O00444); binding; 10 µM): 100%

Cc1nn(C)cc1-c1nc2c(N3CCN(Cc4ccc(Cl)cc4)CC3)c(Cl)cnc2[nH]1
remaining binding (Cyclin-dependent kinase 14 (CDK14, Homo sapiens, UniProt O94921); binding, competition with immobilised ligand; 1 µM): 100%

C=C(C)[C@@H]1CCC(C)=C[C@H]1c1c(O)cc(CCC)cc1O
remaining activity (ALOX12; enzyme activity in cells, inhibitor; PMNL; 10 µM): 110%

C#Cc1n[nH]c2c(-c3cn([C@@H](C)c4ccccc4)c(=O)[nH]c3=O)cc(F)cc12
inhibition (Mitogen-activated protein kinase 14 (MAPK14, Homo sapiens, UniProt Q16539); enzyme activity, inhibitor; 0.1 µM): 2.1%
